Calls of active or inactive are those of the source. No cut-off for these calls is given here.
Experiments:
[1] = (§1) Anticancer activity against mouse 319N1 cells assessed as reduction in cell viability measured after 72 hrs by celltiter-glo assay; assay type: functional, cell-based; conditions: 319N1, 72 h
How it was run: (§2)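 Cells seeded in duplicate at 10,000 per well in DMEM with 5% FBS and incubated overnight. Compounds were then added as a 10-point dose response. After 72 h, viability was read by CellTiter-Glo luminescence, with the reagent diluted 1:1 in PBS/1% Triton-X. Values were normalized to DMSO-treated cells and IC50 was derived from curve fitting.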

518T2 [2] = assay: Binding affinity to beta-tubulin in mouse 518T2 cells at 0.1 to 50 uM measured after 1.5 hrs using Alexa Fluor 532 dye by copper-mediated click reaction based SDS PAGE analysis; assay type: cell-based; conditions: dose microM 0.1-50, time 1.5 hrs
How it was run: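 Competition assay in 518T2 cells (1 million per well, DMEM with 5% FBS). Test analogs in DMSO were dispensed first at 100 nM to 50 μM and the cells plated onto them. The next day, alkyne probe (5 μM) was added for 1.5 h at 37 °C. Lysis was in 1% SDS HEPES buffer, followed by a click reaction with fluorescent azide, SDS-PAGE, and EC50 from displacement of the p50 band.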

NCI-H889 = assay: Anticancer activity against human NCI-H889 cells assessed as reduction in cell viability measured after 72 hrs by celltiter-glo assay; assay type: functional, cell-based
NCI-H128 = assay: Anticancer activity against human NCI-H128 cells assessed as reduction in cell viability measured after 72 hrs by celltiter-glo assay; assay type: functional, cell-based
[3] = Anticancer activity against mouse 984NA cells assessed as reduction in cell viability measured after 72 hrs by celltiter-glo assay; assay type: functional, cell-based; how it was run: as §2
[4] = Anticancer activity against mouse 518T2 cells assessed as reduction in cell viability measured after 72 hrs by celltiter-glo assay; assay type: functional, cell-based; conditions: 518T2, 72 h; how it was run: as §2
NCI-H2107 = assay: Anticancer activity against human NCI-H2107 cells assessed as reduction in cell viability measured after 72 hrs by celltiter-glo assay; assay type: functional, cell-based
518T2 [5] = assay: Cell cycle arrest in mouse 518T2 cells assessed as increase in accumulation at G2/M-phase at 300 nM measured after 24 hrs by propidium iodide staining based flow cytometry; assay type: functional
How it was run: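 518T2 murine SCLC cells were exposed for 24 h to compound (300 nM) or DMSO vehicle. Cell cycle distribution was then read by flow cytometry.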

[6] = biological target: Tubulin beta-3 chain (Homo sapiens) (UniProt Q13509); assay: Binding affinity to recombinant human C-terminal His-tagged beta3-tubulin expressed in insect cells assessed as reduction in microtubule growth up to 10 uM measured up to 30 mins by microscopic analysis; conditions: dose microM <=10, time min <=30
How it was run: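 Human αβ-tubulin (TUBA1B plus TUBB3 with cleavable C-terminal His-tag) was expressed in Tni insect cells. It was purified by Ni-affinity, TEV cleavage and anion exchange, then kept in BRB80 with 50 μM GTP. Growth was measured by DIC time-lapse at 30 °C on GMPCPP seeds in 144 mM PIPES pH 6.9 buffer with 1 mM GTP and 4% DMSO, over about 30 min. Compound was tested at 1, 5 and 10 μM; growth rates were measured per microtubule over two trials.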

Bos taurus = species on record: Bos taurus; assay: Binding affinity to bovine brain beta-tubulin assessed as reduction in microtubule growth at 1 uM measured up to 30 mins by microscopic analysis relative to control; set-up: scale not given: the % may be the effect or the level left; conditions: time min <=30
How it was run: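 Microtubule growth from brain tubulin was imaged by time-lapse DIC microscopy at 30 °C on biotinylated GMPCPP seeds bound to neutravidin coverslips. Frames were taken every 50 ms and averaged in batches of 30; recordings ran about 30 min. Growth rates were quantified per microtubule.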

518T2 [7] = assay: Inhibition of colony formation in mouse 518T2 cells harboring Tubb5 T238A mutant at 400 nM measured after 2 weeks by crystal violet staining based assay; assay type: functional, cell-based
How it was run: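 518T2 cells were transfected with Cas9-sgRNA complexes targeting Tubb5 plus an oligonucleotide repair template encoding T238A, or a sham control. They were selected with compound at 400 nM for 2 weeks, and the plates were then stained with crystal violet to visualize resistant colonies.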

518T2 [8] = assay: Binding affinity to beta-tubulin in mouse 518T2 cells at 0.05 to 50 uM measured after 1.5 hrs using Alexa Fluor 532 dye by copper-mediated click reaction based SDS PAGE analysis; assay type: cell-based; conditions: dose microM 0.05-50, time 1.5 hrs
How it was run: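 518T2 cells were plated at 1 million per well in DMEM with 5% FBS. The next day, alkyne probe in DMSO was added at 50 nM to 50 μM for 1.5 h at 37 °C in 5% CO2. Cells were washed, lysed in 1% SDS buffer (50 mM HEPES pH 7.4, 10 mM KCl, 2 mM MgCl2, benzonase), click-reacted with Alexa Fluor 532 azide and resolved by SDS-PAGE fluorescence.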

518T2 [9] = assay: Binding affinity to beta-tubulin in mouse 518T2 cells measured after 1.5 hrs using diazo biotin azide dye by silver staining based based SDS PAGE analysis; assay type: cell-based
How it was run: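 518T2 cells were grown at large scale (100 mg protein per condition) and treated with covalent or non-covalent alkyne probe. Lysates were clicked to 100 μM diazo biotin azide, acetone-precipitated, resolubilized in 4% SDS/PBS, and captured on streptavidin beads for 1 h at 25 °C. Eluates were run on silver-stained SDS-PAGE or analyzed by nano-LC-MS/MS (Orbitrap, HCD). Peptide abundance was normalized to the non-covalent probe sample.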

319N1 = assay: as §1; assay type: functional, cell-based; how it was run: as §2
[10] = Anticancer activity against mouse 319N1 clone C cells assessed as reduction in cell viability measured after 72 hrs by celltiter-glo assay; assay type: functional, cell-based; conditions: 319N1, 72 h; how it was run: as §2
518T2 [11] = assay: Binding affinity to beta-tubulin in mouse 518T2 cells measured after 1.5 hrs using Alexa Fluor 532 dye by copper-mediated click reaction based SDS PAGE analysis; assay type: cell-based
How it was run: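 Competition format in 518T2 murine SCLC cells, 1 million per well in DMEM with 5% FBS. Analogs in DMSO (100 nM to 50 μM) were dispensed first and cells plated onto them. Next day alkyne probe 24 (5 μM) was added for 1.5 h at 37 °C, 5% CO2. EC50 was taken from displacement of the 50 kDa band.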

Chain of Tubulin beta-3 chain (Homo sapiens) (Q13509 whole entry): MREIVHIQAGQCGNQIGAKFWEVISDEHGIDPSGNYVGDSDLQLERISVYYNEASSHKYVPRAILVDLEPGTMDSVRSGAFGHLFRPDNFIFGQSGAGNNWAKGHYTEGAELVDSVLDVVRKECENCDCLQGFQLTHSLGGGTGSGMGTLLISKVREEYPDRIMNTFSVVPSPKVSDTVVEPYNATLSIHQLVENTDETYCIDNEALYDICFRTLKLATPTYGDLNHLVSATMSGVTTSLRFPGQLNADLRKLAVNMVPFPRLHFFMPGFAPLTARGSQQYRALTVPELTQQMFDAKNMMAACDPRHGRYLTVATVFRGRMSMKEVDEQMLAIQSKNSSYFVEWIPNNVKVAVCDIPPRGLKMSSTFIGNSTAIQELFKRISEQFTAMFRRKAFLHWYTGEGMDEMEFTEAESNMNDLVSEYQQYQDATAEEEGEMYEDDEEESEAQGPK

| Structure (SMILES) | IC50 [1] [µM] | beta-tubulin binding (probe competition, active/inactive) (518T2 [2]) | further results |
| --- | --- | --- | --- |
| O=C(c1ccc(Cl)c([N+](=O)[O-])c1)N1CCN(c2ccc(F)cc2F)CC1 | 24.7 |  |  |
| Cc1ccc(Cl)cc1N1CCN(C(=O)c2cc(Cl)cc([N+](=O)[O-])c2)CC1 | 4.87 |  |  |
| Cc1ccc(Cl)cc1N1CCN(C(=O)c2ccc([N+](=O)[O-])c(Cl)c2)CC1 | 4.68 |  |  |
| O=C(c1ccc(Cl)c([N+](=O)[O-])c1)N1CCN(c2ccc(F)cc2)CC1 | 21.1 |  |  |
| O=C(c1ccc(Cl)c([N+](=O)[O-])c1)N1CCN(c2cccc(Cl)c2)CC1 | 0.694 |  |  |
| Cc1ccc(Cl)cc1N1CCN(C(=O)c2ccc(F)c([N+](=O)[O-])c2)CC1 |  | Active |  |
| O=C(c1ccc(Cl)c([N+](=O)[O-])c1)N1CCN(c2ccccc2)CC1 | 3.21 | Active | Activity (NCI-H889): Active; Activity (NCI-H128): Active; IC50 [3]: 3.21 µM; IC50 [4]: 3.21 µM; Activity (NCI-H2107): Active |
| Cc1ccc(Cl)cc1N1CCN(C(=O)c2ccc(Br)c([N+](=O)[O-])c2)CC1 | 0.055 | Active | Activity (518T2 [5]): Active; Activity [6]: inactive; Activity (Bos taurus): 80%; inhibition (518T2 [7]): inactive |
| Cc1ccc(Cl)cc1N1CCN(C(=O)c2cccc([N+](=O)[O-])c2Cl)CC1 | 12.4 |  |  |
| Cc1cccc(N2CCN(C(=O)c3ccc(Cl)c([N+](=O)[O-])c3)CC2)c1 | 1.42 | Active |  |
| O=C(c1ccc(Cl)c([N+](=O)[O-])c1)N1CCN(c2cccc(Br)c2)CC1 | 0.866 | Active |  |
| Cc1ccc(N2CCN(C(=O)c3ccc(Cl)c([N+](=O)[O-])c3)CC2)c(C)c1 | 6.99 |  |  |
| C#CCOc1cccc(N2CCN(C(=O)c3ccc(C)c([N+](=O)[O-])c3)CC2)c1 | 13 |  | Activity (518T2 [8]): inactive; Activity (518T2 [9]): inactive |
| O=C(c1cccc([N+](=O)[O-])c1)N1CCN(c2ccccc2)CC1 |  |  | Activity (319N1): inactive |
| O=C(c1ccc(Cl)c([N+](=O)[O-])c1)N1CCN(c2ccccc2F)CC1 | 7.94 |  |  |
| COC(=O)c1c(C)oc2ccc(NS(=O)(=O)c3ccc(Cl)c([N+](=O)[O-])c3)cc12 | 2.8 |  | IC50 [10]: 7.57 µM; inhibition (518T2 [11]): Dose-dependent effect |

— ChEMBL document CHEMBL4699638, “A Multipronged Approach Establishes Covalent Modification of β-Tubulin as the Mode of Action of Benzamide Anti-cancer Toxins” (J Med Chem, 2020)
